pIC50: −log10 of the molar value. Each block holds one compound with its values, some of them ahead of it.
Experiments:
[1] = molecular target: T1, Hepatocyte growth factor receptor (Homo sapiens, UniProt P08581); test: Inhibition of recombinant c-Met kinase domain (unknown origin) incubated for 30 mins using gastrin peptide substrate by HTRF assay
[2] = molecular target: T1, Hepatocyte growth factor receptor; test: Inhibition of HGF-stimulated c-Met autophosphorylation in serum starved human PC3 cells pre-incubated for 1 hr followed by human recombinant HGF stimulation for 10 mins by quantitative electrochemiluminescence immunoassay; format: cell-based, PC-3
In short: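 Serum-starved PC-3 cells (plated in high-glucose DMEM/10% FBS, then 16 h in low-glucose DMEM with 0.1% BSA) were treated with a 10-point inhibitor dilution for 1 h at 37 °C. Cells were then stimulated with 200 ng/mL recombinant human HGF for 10 min and lysed. Phospho-c-Met was captured with biotinylated anti-c-Met and 4G10 by electrochemiluminescence. IC50, n ≥ 2.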

[3] = AUC (0 to infinity) in Sprague-Dawley rat at 2 mg/kg, po; format: ADME, organism-based; parameters: time infinity, dose 2 mg/kg, route oral; details: plasma
In short: (§1)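 Male Sprague-Dawley rats given 2.0 mg/kg orally in 2% (w/v) hydroxypropylmethylcellulose, 1% (w/v) Tween 80 in water, pH 2.2 (adjusted with HCl or MSA). Some inhibitors instead used 10% (v/v) dimethylacetamide in the same vehicle.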

Cytochrome P450 2D6 = Cytochrome P450 2D6 (Homo sapiens, UniProt P10635); test: Inhibition of CYP2D6 (unknown origin); format: ADME
Liver microsome [4] = test: Stability in human liver microsomes assessed as compound turnover rate; format: ADME
Cytochrome P450 3A4 = Cytochrome P450 3A4 (Homo sapiens, UniProt P08684); test: Inhibition of CYP3A4 (unknown origin); format: ADME
Liver microsome [5] = test: Stability in rat liver microsomes assessed as compound turnover rate; format: ADME
[6] = Volume of distribution at steady state in Sprague-Dawley rat at 0.25 mg/kg, iv; format: ADME, organism-based; parameters: dose 0.25 mg/kg, route intravenous; details: in vivo, read-out: Vdss
In short: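 Male Sprague-Dawley rats were given a single IV dose of 0.25 mg/kg. The vehicle was DMSO, or for some compounds 20% (w/v) hydroxypropyl β-cyclodextrin in water adjusted to pH 3.5 with MSA. NC marks cases where the terminal disposition rate constant could not be characterized for lack of slope.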

Liver microsome [7] = test: Drug metabolism in rat liver microsomes assessed as formation of (S)-2-(8-fluoro-6-(3-methylisoxazol-5-yl)-[1,2,4]triazolo[4,3-a]pyridin-3-yl)-2-(3-methoxyquinolin-6-yl)ethanol in presence of NADPH by LC-MS/MS method; format: ADME
In short: (§2)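 Compound incubated with NADPH in mouse, rat, dog, monkey or human liver microsomes. Metabolites were identified by accurate mass spectrometry and MS/MS, and selected ion chromatograms were used to build metabolite profiles.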

Liver microsome [8] = test: Drug metabolism in human liver microsomes assessed as formation of (S)-2-(8-fluoro-6-(3-methylisoxazol-5-yl)-[1,2,4]triazolo[4,3-a]pyridin-3-yl)-2-(3-methoxyquinolin-6-yl)ethanol in presence of NADPH by LC-MS/MS method; format: ADME; in short: as §2
[9] = AUC (0 to infinity) in Sprague-Dawley rat at 0.25 mg/kg, iv; format: ADME, organism-based, Plasma; parameters: dose 0.25 mg/kg, route intravenous, time infinity; details: Sprague-Dawley, plasma
[10] = Clearance in Sprague-Dawley rat at 0.25 mg/kg, iv; format: ADME, organism-based; parameters: dose 0.25 mg/kg, route intravenous; details: Sprague-Dawley, in vivo
Liver microsome [11] = test: Drug metabolism in rat liver microsomes assessed as formation of (S)-6-(1-(8-fluoro-6-(3-methylisoxazol-5-yl)-[1,2,4]triazolo[4,3-a]pyridin-3-yl)ethyl)quinolin-3-ol in presence of NADPH by LC-MS/MS method; format: ADME; in short: as §2
[12] = Half life in Sprague-Dawley rat at 0.25 mg/kg, iv; format: ADME, organism-based; parameters: dose 0.25 mg/kg, route intravenous; details: in vivo
Liver microsome [13] = test: Drug metabolism in rat liver microsomes assessed as formation of (S)-(5-(8-fluoro-3-(1-(3-methoxyquinolin-6-yl)ethyl)-[1,2,4]triazolo[4,3-a]pyridin-6-yl)isoxazol-3-yl)methanol in presence of NADPH by LC-MS/MS method; format: ADME; in short: as §2
[14] = Drug metabolism in mouse liver microsomes assessed as formation of (S)-6-(1-(8-fluoro-6-(3-methylisoxazol-5-yl)-[1,2,4]triazolo[4,3-a]pyridin-3-yl)ethyl)quinolin-3-ol in presence of NADPH by LC-MS/MS method; format: ADME; in short: as §2
[15] = Drug metabolism in mouse liver microsomes assessed as formation of (S)-(5-(8-fluoro-3-(1-(3-methoxyquinolin-6-yl)ethyl)-[1,2,4]triazolo[4,3-a]pyridin-6-yl)isoxazol-3-yl)methanol in presence of NADPH by LC-MS/MS method; format: ADME; in short: as §2
Liver microsome [16] = test: Drug metabolism in dog liver microsomes assessed as formation of (S)-(5-(8-fluoro-3-(1-(3-methoxyquinolin-6-yl)ethyl)-[1,2,4]triazolo[4,3-a]pyridin-6-yl)isoxazol-3-yl)methanol in presence of NADPH by LC-MS/MS method; format: ADME, Canis lupus familiaris; in short: as §2
[17] = Drug metabolism in monkey liver microsomes assessed as formation of (S)-2-(8-fluoro-6-(3-methylisoxazol-5-yl)-[1,2,4]triazolo[4,3-a]pyridin-3-yl)-2-(3-methoxyquinolin-6-yl)ethanol in presence of NADPH by LC-MS/MS method; format: ADME, Macaca mulatta; details: rhesus monkey; in short: as §2
Liver microsome [18] = test: Drug metabolism in dog liver microsomes assessed as metabolite M3 in presence of NADPH by LC-MS/MS method; format: ADME, Canis lupus familiaris; in short: as §2
Liver microsome [19] = test: Drug metabolism in rat liver microsomes assessed as metabolite M3 formation in presence of NADPH by LC-MS/MS method; format: ADME; in short: as §2
Liver microsome [20] = test: Unbound clearance rat liver microsomes at 1 uM in presence of NADPH by LC-MS/MS method; format: ADME
In short: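 Aliquots were taken at 0, 10, 20, 30 and 40 min, quenched with an equal volume of acetonitrile, centrifuged and analysed by LC/MS/MS.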

[21] = Oral bioavailability in Sprague-Dawley rat at 2 mg/kg; format: ADME, organism-based; details: in vivo; in short: as §1
Liver microsome [22] = test: Drug metabolism in dog liver microsomes assessed as formation of (S)-6-(1-(8-fluoro-6-(3-methylisoxazol-5-yl)-[1,2,4]triazolo[4,3-a]pyridin-3-yl)ethyl)quinolin-3-ol in presence of NADPH by LC-MS/MS method; format: ADME, Canis lupus familiaris; in short: as §2
[23] = Drug metabolism in mouse liver microsomes assessed as formation of (S)-2-(8-fluoro-6-(3-methylisoxazol-5-yl)-[1,2,4]triazolo[4,3-a]pyridin-3-yl)-2-(3-methoxyquinolin-6-yl)ethanol formation in presence of NADPH by LC-MS/MS method; format: ADME; in short: as §2
[24] = Drug metabolism in mouse liver microsomes assessed as metabolite M3 formation in presence of NADPH by LC-MS/MS method; format: ADME; in short: as §2
Liver microsome [25] = test: Drug metabolism in dog liver microsomes assessed as formation of (S)-2-(8-fluoro-6-(3-methylisoxazol-5-yl)-[1,2,4]triazolo[4,3-a]pyridin-3-yl)-2-(3-methoxyquinolin-6-yl)ethanol in presence of NADPH by LC-MS/MS method; format: ADME, Canis lupus familiaris; in short: as §2

T1 sequence (P08581 whole entry, the tested form may be a part): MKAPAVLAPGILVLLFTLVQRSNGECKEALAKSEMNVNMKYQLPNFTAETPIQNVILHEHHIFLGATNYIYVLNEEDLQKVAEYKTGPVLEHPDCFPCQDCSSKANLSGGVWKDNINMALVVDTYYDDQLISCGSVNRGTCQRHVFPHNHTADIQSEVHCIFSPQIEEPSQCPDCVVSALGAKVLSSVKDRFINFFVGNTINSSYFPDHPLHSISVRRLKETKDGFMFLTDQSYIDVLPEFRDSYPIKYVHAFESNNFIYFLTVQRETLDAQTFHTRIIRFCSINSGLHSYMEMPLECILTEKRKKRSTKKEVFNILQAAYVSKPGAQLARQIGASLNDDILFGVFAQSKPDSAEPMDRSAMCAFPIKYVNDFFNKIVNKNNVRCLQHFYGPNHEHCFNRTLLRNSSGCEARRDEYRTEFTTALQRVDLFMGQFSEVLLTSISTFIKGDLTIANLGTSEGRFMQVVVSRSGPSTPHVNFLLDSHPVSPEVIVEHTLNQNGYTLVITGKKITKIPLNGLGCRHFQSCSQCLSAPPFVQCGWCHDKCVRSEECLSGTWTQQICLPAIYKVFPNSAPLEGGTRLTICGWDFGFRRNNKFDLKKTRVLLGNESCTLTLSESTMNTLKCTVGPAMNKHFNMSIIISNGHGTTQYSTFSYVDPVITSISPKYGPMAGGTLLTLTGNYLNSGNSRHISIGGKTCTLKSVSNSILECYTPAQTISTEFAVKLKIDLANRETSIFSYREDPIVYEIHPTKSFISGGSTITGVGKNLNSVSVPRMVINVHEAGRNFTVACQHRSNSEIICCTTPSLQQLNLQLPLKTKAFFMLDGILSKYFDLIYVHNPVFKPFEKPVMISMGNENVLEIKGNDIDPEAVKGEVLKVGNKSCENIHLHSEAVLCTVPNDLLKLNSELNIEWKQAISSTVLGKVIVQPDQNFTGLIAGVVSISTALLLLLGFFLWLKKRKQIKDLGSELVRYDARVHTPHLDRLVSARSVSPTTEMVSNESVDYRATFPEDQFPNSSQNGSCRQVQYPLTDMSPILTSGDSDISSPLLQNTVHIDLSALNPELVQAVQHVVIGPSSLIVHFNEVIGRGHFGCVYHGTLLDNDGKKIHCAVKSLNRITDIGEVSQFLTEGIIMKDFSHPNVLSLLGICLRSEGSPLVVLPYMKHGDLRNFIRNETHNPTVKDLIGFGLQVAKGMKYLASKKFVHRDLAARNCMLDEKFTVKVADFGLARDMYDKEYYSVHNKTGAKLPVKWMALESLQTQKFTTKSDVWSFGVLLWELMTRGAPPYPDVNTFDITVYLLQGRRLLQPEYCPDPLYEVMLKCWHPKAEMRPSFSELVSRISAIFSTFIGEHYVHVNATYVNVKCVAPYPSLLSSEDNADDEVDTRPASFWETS
Cytochrome P450 2D6, sequence (P10635 whole entry): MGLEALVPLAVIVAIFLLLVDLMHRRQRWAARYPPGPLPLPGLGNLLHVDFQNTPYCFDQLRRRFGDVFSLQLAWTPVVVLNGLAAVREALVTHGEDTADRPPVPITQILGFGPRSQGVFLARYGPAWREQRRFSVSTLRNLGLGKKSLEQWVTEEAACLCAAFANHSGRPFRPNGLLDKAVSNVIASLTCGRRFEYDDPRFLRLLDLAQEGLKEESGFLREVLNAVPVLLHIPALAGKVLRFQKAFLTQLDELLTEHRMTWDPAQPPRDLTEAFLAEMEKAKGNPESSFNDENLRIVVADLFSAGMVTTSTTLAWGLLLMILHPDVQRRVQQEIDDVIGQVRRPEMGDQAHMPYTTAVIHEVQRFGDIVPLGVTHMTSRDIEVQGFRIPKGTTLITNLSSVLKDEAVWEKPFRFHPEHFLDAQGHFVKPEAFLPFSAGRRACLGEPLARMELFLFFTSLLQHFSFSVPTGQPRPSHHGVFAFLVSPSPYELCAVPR
Cytochrome P450 3A4, sequence (P08684 whole entry): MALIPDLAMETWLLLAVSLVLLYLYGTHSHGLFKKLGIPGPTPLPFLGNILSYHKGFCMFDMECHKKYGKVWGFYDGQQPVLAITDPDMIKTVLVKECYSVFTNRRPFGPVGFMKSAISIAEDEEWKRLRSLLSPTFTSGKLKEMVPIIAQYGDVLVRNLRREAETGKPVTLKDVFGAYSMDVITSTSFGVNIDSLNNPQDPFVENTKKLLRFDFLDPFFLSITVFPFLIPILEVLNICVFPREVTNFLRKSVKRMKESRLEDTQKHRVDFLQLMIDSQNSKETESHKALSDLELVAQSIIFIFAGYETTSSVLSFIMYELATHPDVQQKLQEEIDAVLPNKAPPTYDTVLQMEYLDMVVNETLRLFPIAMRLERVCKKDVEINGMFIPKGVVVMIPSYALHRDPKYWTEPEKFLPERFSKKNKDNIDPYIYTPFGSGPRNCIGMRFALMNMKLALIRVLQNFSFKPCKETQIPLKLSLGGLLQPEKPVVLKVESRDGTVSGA

- pIC50 [1]: 7.92
- pIC50 [2]: 7.89
- AUC(0-inf) [3]: > 386 µM·h
- inhibition (INH) (Cytochrome P450 2D6): Not Active
- Stability (Liver microsome [4]): Stable
- inhibition (INH) (Cytochrome P450 3A4): Not Active
- Stability (Liver microsome [5]): Stable
SMILES: COc1cnc2ccc(C(F)(F)c3nnc4c(F)cc(-c5cnn(C)c5)cn34)cc2c1

- Vd [6]: 0.18 L/kg
- Drug metabolism (Liver microsome [7]): metabolite_notdetected
- pIC50 [1]: 8.70
- Drug metabolism (Liver microsome [8]): metabolite_detected
- pIC50 [2]: 8.22
- AUC(0-inf) [9]: 9 µM·h
- clearance [10]: 1.5 mL/min/kg
- Drug metabolism (Liver microsome [11]): metabolite_detected
- half-life [12]: 2.5 h
- Drug metabolism (Liver microsome [13]): metabolite_detected
- Drug metabolism [14]: metabolite_detected
- Drug metabolism [15]: metabolite_detected
- Drug metabolism (Liver microsome [16]): metabolite_detected
- Drug metabolism [17]: metabolite_detected
- Drug metabolism (Liver microsome [18]): metabolite_detected
- Drug metabolism (Liver microsome [19]): metabolite_detected
- CL free (Liver microsome [20]): 233 mL/min/kg
- bioavailability [21]: 42%
- Drug metabolism (Liver microsome [22]): metabolite_detected
- Drug metabolism [23]: metabolite_notdetected
- Drug metabolism [24]: metabolite_detected
- Drug metabolism (Liver microsome [25]): metabolite_notdetected
SMILES: COc1cnc2ccc([C@H](C)c3nnc4c(F)cc(-c5cc(C)no5)cn34)cc2c1
